Measured values published in ChEMBL document CHEMBL1828538, “Synthesis and pharmacological evaluation of indole-based sigma receptor ligands” (Eur J Med Chem, 2011).

Key:
Rattus norvegicus = species on record: Rattus norvegicus; assay: Selectivity ratio of Ki for sigma 1 receptor in rat brain membrane to sigma 2 receptor in rat brain membrane; type: cell membranes
[1] = target: Sigma non-opioid intracellular receptor 1 (Rattus norvegicus, UniProt Q9R0C9); assay: Displacement of (-)-[3H]pentazocine from sigma 1 receptor in rat brain membrane after 120 mins; type: cell membranes
Chain of Sigma non-opioid intracellular receptor 1 (Q9R0C9 whole entry): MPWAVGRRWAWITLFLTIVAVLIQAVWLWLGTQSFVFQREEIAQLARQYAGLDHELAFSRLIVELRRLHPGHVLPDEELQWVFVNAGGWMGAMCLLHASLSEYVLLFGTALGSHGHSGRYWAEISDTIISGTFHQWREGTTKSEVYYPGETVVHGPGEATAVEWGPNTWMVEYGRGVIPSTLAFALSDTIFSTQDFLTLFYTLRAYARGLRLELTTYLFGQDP

[2] = Displacement of [3H]di-o-tolylguanidine from sigma 2 receptor in rat brain membrane after 120 mins; type: cell membranes
Procedure, shortened: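 Rat whole-brain homogenate without cerebellum (400–500 μg) incubated with 3 nM [3H]DTG plus 300 nM (+)-pentazocine to mask sigma-1 sites. Filtration through PEI-soaked glass fiber, scintillation counting, run in duplicate. Ki by Cheng-Prusoff.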

[3] = Binding affinity to sigma 2 receptor
Procedure, shortened: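 Rat whole-brain homogenate without cerebellum (400–500 μg) incubated with 3 nM [3H]DTG plus 300 nM (+)-pentazocine to mask sigma-1 sites. […] Filtration through PEI-soaked glass fiber, scintillation counting, run in duplicate. Ki by Cheng-Prusoff.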

Row | Structure (SMILES) | Ratio Ki (Rattus norvegicus) | Ki [1] [µM] | Ki [2] [µM] | Ki [3] [µM]
1 | Fc1ccc(N2CCN(CCCCn3cc(-c4ccoc4)c4ccccc43)CC2)cc1 | 1.8 | 0.279 | 0.157 | 
2 | COc1cc2c(cc1OC)CN(CCCCn1ccc3cc(C(C)=O)ccc31)CC2 | 10.2 | 0.0146 | 0.00142 | 
3 | COc1cc2c(cc1OC)CN(CCCCn1ccc3ccccc31)CC2 |  | 0.141 |  | 
4 | Fc1ccc(-c2cn(CCCCN3CCN(C4CCCCC4)CC3)c3ccccc23)cc1 | 4 |  |  | 
5 | c1ccc(-c2cn(CCCCN3CCN(C4CCCCC4)CC3)c3ccccc23)cc1 | 7.5 | 0.0924 | 0.0123 | 
6 | COc1cc2c(cc1OC)CN(CCCCNC(=O)c1cc(Br)cc(OC)c1OC)CC2 |  |  |  | 0.0082
7 | Fc1ccc(N2CCN(CCCCn3cc(-c4ccccc4)c4ccccc43)CC2)cc1 | 22.3 | 0.222 | 0.00996 | 
8 | COc1cc2c(cc1OC)CN(CCCCn1cc(-c3ccccc3)c3ccccc31)CC2 | 15.4 | 0.714 | 0.0463 | 
9 | Fc1ccc(N2CCN(CCCCn3ccc4ccccc43)CC2)cc1 | 5.4 | 0.0715 |  | 
10 | CC(=O)c1ccc2c(ccn2CCCCN2CCN(c3ccc(F)cc3)CC2)c1 | 0.6 | 0.00213 | 0.0033 | 
11 | c1ccc2c(c1)c(-c1ccoc1)cn2CCCCN1CCN(C2CCCCC2)CC1 | 3.4 | 0.0345 | 0.0101 | 
12 | CC(=O)c1ccc2c(ccn2CCCCN2CCN(C3CCCCC3)CC2)c1 | 2.3 | 0.00533 | 0.00231 | 
13 | COc1cc2c(cc1OC)CN(CCCCn1cc(-c3ccoc3)c3ccccc31)CC2 | 51.1 | 0.614 | 0.012 | 
